In one data set the test system is A549. Briefly: Cytotoxicity against human A549 cells after 72 hrs by MTT assay. The format is functional, cell-based. The note with it: A549, 72 h. The method in brief:
(§1)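 Log-phase cells at 40,000–50,000 cells/mL in DMEM with 10% FBS and antibiotics were seeded and cultured overnight at 37 °C, 5% CO₂. Compounds were diluted in DMSO/PBS from 10^-4 to 10^-9 M and applied for 72 h. MTT (5 mg/mL stock) was then added for 4 h and absorbance read at 570 nm. IC50 came from nonlinear regression on triplicate wells, averaged.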

Data set [1] can be described thus: Cytotoxicity against human HCT116 cells after 72 hrs by MTT assay. To be noted: HCT-116, 72 h. In kind it is functional, cell-based. The method in brief: as §1
Another data set concerns MDA-MB-231. Kind of data set: Cytotoxicity against human MDA-MB-231 cells after 72 hrs by MTT assay. The format is functional, cell-based. To be noted: MDA-MB-231, 72 h. The method in brief: as §1
Data set [2] is described as follows: Cytotoxicity against human Bel7404 cells after 72 hrs by MTT assay. The format is functional, cell-based. To be noted: BEL-7404, 72 h. The method in brief:
as §1

Data set [3] has as its target Phosphatidylinositol 4,5-bisphosphate 3-kinase catalytic subunit alpha isoform (Homo sapiens, UniProt P42336). Kind of data set: Inhibition of PI3K-alpha (unknown origin) using PIP2 as substrate incubated for 1 hr by Kinase-Glo luminescent kinase assay.
The target in data set [4] is T1, Phosphatidylinositol 4,5-bisphosphate 3-kinase catalytic subunit delta isoform (Homo sapiens) (UniProt O00329).
T1 sequence (whole entry): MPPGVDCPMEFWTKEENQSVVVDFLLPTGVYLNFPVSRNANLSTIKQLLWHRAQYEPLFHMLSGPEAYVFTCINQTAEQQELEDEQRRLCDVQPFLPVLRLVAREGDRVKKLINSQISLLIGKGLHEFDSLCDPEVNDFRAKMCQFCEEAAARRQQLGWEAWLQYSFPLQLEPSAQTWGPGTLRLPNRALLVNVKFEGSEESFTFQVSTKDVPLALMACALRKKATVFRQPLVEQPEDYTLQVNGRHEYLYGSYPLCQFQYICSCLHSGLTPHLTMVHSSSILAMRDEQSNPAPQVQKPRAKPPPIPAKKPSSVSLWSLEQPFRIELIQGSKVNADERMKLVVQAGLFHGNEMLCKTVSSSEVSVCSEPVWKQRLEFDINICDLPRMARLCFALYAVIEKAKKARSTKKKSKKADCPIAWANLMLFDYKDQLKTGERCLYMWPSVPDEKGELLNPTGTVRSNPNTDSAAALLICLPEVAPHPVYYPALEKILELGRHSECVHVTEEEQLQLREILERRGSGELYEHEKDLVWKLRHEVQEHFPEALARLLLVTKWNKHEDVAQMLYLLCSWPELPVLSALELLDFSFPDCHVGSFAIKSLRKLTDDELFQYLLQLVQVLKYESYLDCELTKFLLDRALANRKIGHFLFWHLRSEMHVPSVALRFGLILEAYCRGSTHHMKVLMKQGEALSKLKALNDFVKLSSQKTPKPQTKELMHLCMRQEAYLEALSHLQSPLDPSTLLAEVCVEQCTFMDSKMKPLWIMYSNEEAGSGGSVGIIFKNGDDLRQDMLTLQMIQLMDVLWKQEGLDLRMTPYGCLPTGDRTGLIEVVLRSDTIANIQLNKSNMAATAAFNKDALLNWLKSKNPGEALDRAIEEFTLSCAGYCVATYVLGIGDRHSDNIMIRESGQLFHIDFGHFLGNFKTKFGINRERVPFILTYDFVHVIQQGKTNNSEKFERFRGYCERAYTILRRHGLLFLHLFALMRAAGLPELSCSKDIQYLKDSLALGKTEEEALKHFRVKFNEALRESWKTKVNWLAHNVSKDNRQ
Briefly: Inhibition of PI3K-delta (unknown origin) using PIP2 as substrate at 10 nM incubated for 1 hr by Kinase-Glo luminescent kinase assay. The method in brief: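 Final PIP2 was 50 µM and ATP 25 µM; PI3Kδ was 1.65 nM. Reactions ran 1 h at room temperature, then Kinase-Glo was added for 15 min before reading luminescence. Percent inhibition was derived from RLU. Dose-response used ten 3-fold dilutions (top 100 or 500 nM) in duplicate.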

The target of data set [5] is T2, Phosphatidylinositol 4,5-bisphosphate 3-kinase catalytic subunit beta isoform (Homo sapiens, UniProt P42338). Briefly: Inhibition of PI3K-beta (unknown origin) at 10 nM after 40 mins by ADP-Glo luminescent kinase assay. The method in brief: (§2)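 Final enzyme was PI3Kβ 4.8 nM and PI3Kγ 7.6 nM. ADP-Glo reagent stopped the reaction (40 min), then detection reagent was added (60 min) and luminescence read. Percent inhibition was derived from RLU.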
Target sequence in this assay (P42338 whole entry, looked up, canonical isoform): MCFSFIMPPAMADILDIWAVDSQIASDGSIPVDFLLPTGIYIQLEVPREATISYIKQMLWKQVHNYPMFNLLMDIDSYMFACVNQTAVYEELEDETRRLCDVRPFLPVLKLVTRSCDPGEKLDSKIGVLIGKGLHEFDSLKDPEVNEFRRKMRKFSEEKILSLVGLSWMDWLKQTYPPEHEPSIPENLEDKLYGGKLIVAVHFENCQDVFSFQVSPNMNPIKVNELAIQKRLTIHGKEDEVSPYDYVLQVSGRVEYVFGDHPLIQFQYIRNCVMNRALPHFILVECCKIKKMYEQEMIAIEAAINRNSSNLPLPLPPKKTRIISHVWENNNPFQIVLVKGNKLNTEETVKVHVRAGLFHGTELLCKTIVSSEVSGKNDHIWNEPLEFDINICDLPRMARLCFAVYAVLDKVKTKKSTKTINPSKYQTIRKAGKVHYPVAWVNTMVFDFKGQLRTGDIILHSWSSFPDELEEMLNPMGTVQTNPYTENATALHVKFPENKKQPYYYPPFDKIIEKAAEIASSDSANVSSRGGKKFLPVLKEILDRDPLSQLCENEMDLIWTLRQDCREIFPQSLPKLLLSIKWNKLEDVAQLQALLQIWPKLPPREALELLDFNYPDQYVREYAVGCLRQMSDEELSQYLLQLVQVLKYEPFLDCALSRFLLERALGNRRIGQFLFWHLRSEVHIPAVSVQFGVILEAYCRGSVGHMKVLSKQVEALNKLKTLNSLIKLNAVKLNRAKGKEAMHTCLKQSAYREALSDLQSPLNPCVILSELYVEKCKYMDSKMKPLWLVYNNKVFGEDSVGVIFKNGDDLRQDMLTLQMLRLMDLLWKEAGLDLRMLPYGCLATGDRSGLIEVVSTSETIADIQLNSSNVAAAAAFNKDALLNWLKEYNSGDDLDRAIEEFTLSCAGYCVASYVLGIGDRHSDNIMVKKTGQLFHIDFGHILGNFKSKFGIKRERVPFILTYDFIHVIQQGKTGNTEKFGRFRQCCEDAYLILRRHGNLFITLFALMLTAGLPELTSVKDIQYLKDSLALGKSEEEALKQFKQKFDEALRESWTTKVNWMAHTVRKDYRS

The target of data set [6] is T3, Phosphatidylinositol 4,5-bisphosphate 3-kinase catalytic subunit gamma isoform (Homo sapiens, UniProt P48736). Briefly: Inhibition of PI3K-gamma (unknown origin) at 10 nM after 40 mins by ADP-Glo luminescent kinase assay. The procedure, abridged: as §2
Target sequence in this assay (P48736 whole entry, looked up, canonical isoform): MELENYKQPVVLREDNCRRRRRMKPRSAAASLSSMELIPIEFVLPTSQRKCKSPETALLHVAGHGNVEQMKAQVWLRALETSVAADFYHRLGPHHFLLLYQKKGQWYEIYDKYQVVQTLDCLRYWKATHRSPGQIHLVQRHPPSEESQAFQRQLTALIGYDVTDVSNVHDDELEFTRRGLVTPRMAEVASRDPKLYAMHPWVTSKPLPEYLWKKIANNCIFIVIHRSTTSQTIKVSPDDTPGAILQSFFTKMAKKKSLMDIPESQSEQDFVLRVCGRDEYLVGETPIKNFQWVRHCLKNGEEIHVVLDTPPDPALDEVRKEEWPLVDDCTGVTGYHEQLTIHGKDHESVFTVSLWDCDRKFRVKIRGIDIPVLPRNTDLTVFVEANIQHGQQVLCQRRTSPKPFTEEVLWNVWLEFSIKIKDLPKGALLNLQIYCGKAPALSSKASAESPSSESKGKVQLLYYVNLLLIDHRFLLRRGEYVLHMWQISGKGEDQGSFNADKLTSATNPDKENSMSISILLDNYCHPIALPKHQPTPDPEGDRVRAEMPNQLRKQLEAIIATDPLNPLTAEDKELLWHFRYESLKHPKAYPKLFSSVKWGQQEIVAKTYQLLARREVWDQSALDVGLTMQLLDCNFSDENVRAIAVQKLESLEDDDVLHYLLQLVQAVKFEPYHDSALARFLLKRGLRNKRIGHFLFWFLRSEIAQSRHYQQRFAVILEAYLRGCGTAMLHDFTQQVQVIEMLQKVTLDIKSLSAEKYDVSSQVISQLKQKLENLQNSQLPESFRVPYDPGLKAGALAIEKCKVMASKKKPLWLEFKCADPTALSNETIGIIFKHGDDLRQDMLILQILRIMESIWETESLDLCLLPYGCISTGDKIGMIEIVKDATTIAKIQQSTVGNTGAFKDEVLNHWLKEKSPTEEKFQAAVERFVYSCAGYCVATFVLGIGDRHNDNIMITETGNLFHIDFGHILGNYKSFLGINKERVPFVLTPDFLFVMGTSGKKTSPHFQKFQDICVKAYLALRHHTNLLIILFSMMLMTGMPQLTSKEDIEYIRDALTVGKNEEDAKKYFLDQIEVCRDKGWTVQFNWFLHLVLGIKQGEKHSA
The nature of data set [7]: Half life in rat liver microsomes. In kind it is ADME.
For data set [8], the target named is Serine/threonine-protein kinase mTOR (Homo sapiens, UniProt P42345). Kind of data set: Inhibition of mTOR kinase (unknown origin) assessed as suppression of ULight-4E-BP1 substrate phosphorylation incubated for 1 hr by lance ultra assay.
In data set [9] the target is Phosphatidylinositol 4,5-bisphosphate 3-kinase catalytic subunit delta isoform (Homo sapiens, UniProt O00329). Briefly: Inhibition of PI3K-delta (unknown origin) using PIP2 as substrate incubated for 1 hr by Kinase-Glo luminescent kinase assay.
Data set [10] has as its target T2, Phosphatidylinositol 4,5-bisphosphate 3-kinase catalytic subunit beta isoform. Kind of data set: Inhibition of PI3K-beta (unknown origin) after 40 mins by ADP-Glo luminescent kinase assay. The method in brief:
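ADP-Glo reagent stopped the reaction (40 min), then detection reagent was added (60 min) and luminescence read. Percent inhibition was derived from RLU.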
Target sequence in this assay (P42338 whole entry, canonical isoform): as the sequence (P42338 whole entry, looked up, canonical isoform) above

Data set [11] addresses T3, Phosphatidylinositol 4,5-bisphosphate 3-kinase catalytic subunit gamma isoform. Briefly: Inhibition of PI3K-gamma (unknown origin) after 40 mins by ADP-Glo luminescent kinase assay. The method in brief: as §2
Target sequence in this assay (P48736 whole entry, canonical isoform): as the sequence (P48736 whole entry, looked up, canonical isoform) above
A short description of data set [12]: Antitumor activity against human Bel7404 cells xenografted in BALB/c nude mouse assessed as reduction in tumor volume at 50 mg/kg, po qd for 14 consecutive days relative to control. The format is functional, BEL-7404. The arrangement: scale not given: the % may be the effect or the level left. The method in brief:
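Male BALB/c nude mice carried implanted BEL-7404 tumours and were randomized once tumours reached 100–300 mm³ (about 12 days); there were 6 per treated group and 8 controls. Drug in 5% polysorbate 80/water was given orally once daily for 14 days from day 13. Tumour volume (1/2·a·b·b) and body weight were tracked, with sacrifice on day 29. The read-out was relative tumour volume versus vehicle, reported as mean SE.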

Chain of Phosphatidylinositol 4,5-bisphosphate 3-kinase catalytic subunit alpha isoform (P42336 whole entry, canonical isoform): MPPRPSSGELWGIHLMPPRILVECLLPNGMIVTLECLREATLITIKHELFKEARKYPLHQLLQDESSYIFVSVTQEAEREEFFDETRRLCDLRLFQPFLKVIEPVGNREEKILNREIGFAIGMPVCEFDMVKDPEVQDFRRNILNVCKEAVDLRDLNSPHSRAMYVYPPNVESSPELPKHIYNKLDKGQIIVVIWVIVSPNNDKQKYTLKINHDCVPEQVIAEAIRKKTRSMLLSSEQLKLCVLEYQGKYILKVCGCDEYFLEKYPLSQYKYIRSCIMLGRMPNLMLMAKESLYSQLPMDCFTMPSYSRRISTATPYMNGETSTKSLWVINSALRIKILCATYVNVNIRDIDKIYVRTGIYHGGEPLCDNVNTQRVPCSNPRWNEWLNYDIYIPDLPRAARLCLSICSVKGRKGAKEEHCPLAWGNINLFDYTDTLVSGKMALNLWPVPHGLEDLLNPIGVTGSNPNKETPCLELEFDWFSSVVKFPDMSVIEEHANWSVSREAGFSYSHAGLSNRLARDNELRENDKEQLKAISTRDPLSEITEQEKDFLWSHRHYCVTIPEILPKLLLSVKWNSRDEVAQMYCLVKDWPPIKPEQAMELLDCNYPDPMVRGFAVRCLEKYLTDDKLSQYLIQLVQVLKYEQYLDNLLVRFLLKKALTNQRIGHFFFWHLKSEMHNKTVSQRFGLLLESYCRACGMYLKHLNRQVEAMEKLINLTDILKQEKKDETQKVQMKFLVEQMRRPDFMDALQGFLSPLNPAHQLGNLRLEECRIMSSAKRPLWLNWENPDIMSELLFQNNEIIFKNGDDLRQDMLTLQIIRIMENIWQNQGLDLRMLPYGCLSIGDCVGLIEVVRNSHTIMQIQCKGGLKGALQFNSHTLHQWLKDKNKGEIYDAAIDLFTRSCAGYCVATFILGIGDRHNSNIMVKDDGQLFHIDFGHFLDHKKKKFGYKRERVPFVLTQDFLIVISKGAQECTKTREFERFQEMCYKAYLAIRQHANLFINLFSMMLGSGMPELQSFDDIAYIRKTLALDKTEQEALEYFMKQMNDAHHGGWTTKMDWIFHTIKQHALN

For the molecule `COc1ncc(-c2ccc3nccc(C#CCN(C)C)c3c2)cc1NS(=O)(=O)c1ccc(F)cc1`, the IC50 in the data set with A549 was determined as 970 nM; in data set [1] it was 1340 nM; in the data set on MDA-MB-231, 2080 nM; in data set [2] it was 1160 nM; in data set [3], 32 nM. Also, the inhibition in data set [4] came out at 10%; in [5], 17%; in data set [6], 70%.

For the molecule `COc1ncc(-c2ccc3nccc(C#CCN(C)CCO)c3c2)cc1NS(=O)(=O)c1ccc(F)cc1F`, in data set [7], the half-life stood at 28.4 min. In addition, the IC50 in the data set on A549 stood at 1010 nM; in [1], 1150 nM; in the data set with MDA-MB-231 it was 2800 nM; in data set [2], 80 nM; in data set [3], 3.9 nM. For the same molecule, the inhibition in [4] stood at 16%; in [5], 57%; in [6], 90%.

For the molecule `CCOC(=O)N1CCN(CC#Cc2ccnc3ccc(-c4cnc(OC)c(NS(=O)(=O)c5ccc(F)cc5F)c4)cc23)CC1`, the IC50 in data set [8] is 9.9 nM; with A549 it was 110 nM; in data set [1] it was 1390 nM; with MDA-MB-231 it was 3810 nM; in [2], 480 nM; in data set [3], 5.5 nM. Also, the figures for the IC50 in data set [9], in data set [10] and in [11] were 19 nM, 23 nM and 4 nM, respectively. In addition, the half-life in [7] amounted to 46.5 min. Also, the inhibition was found to be 20.7% in data set [4], 30% in [5] and 82% in data set [6].

The molecule `COc1ncc(-c2ccc3nccc(C#CCN(C)C)c3c2)cc1NS(=O)(=O)c1ccc(F)cc1F` yielded a half-life in [7] of 18.8 min. Further, the IC50 in the data set on A549 is 110 nM; in [1] it was 1080 nM; in the data set with MDA-MB-231 it was 1670 nM; in [2], 230 nM; in data set [3], 3.7 nM. In addition, the figures for the inhibition in data set [4], in data set [5] and in [6] were 6.1%, 41% and 81%, respectively.

`COc1ncc(-c2ccc3nccc(C#CCN4CCOCC4)c3c2)cc1NS(=O)(=O)c1ccc(F)cc1F` had a half-life in data set [7] of 36.9 min. Moreover, the IC50 turned out to be 240 nM with A549; 510 nM in [1]; 1990 nM in the data set on MDA-MB-231; 40 nM in data set [2]; 2.1 nM in [3]. Further, the figures for the inhibition in [4], in data set [5] and in data set [6] were 35%, 70% and 96%, respectively.

`COc1ncc(-c2ccc3nccc(C#CCN4CCCCC4)c3c2)cc1NS(=O)(=O)c1ccc(F)cc1F`: the IC50 worked out at 1810 nM in the data set on A549; 3610 nM in [1]; 10300 nM with MDA-MB-231; 2300 nM in data set [2]; 37 nM in [3]. For the same molecule, the inhibition in data set [4] is 3%; in [5], 1.4%; in [6], 55%.

`COc1ncc(-c2ccc3nccc(C#CCN4CCC(C)CC4)c3c2)cc1NS(=O)(=O)c1ccc(F)cc1F`: the IC50 in the data set with A549 is 2900 nM; in data set [1], 4020 nM; with MDA-MB-231, 7990 nM; in data set [2], 1550 nM; in data set [3] it was 70 nM. Further, the inhibition worked out at 7.7% in data set [4], 5.8% in [5] and 49% in [6].

As for `COc1ncc(-c2ccc3nccc(C#CCN4CCCCC4C)c3c2)cc1NS(=O)(=O)c1ccc(F)cc1F` (centres undefined), the IC50 in the data set on A549 turned out to be 1350 nM; in data set [1] it was 4520 nM; in the data set with MDA-MB-231, 4730 nM; in data set [2], 1140 nM; in data set [3] it was 61 nM. In addition, the figures for the inhibition in [4], in data set [5] and in data set [6] were 4.6%, 11% and 59%, respectively.

Consider `COc1ncc(-c2ccc3nccc(C#CCN(C4CCCCC4)C4CCCCC4)c3c2)cc1NS(=O)(=O)c1ccc(F)cc1F`, for which the IC50 in the data set with A549 was 12000 nM; in data set [1], 11700 nM; with MDA-MB-231, 27700 nM; in data set [2] it was 6100 nM; in [3], above 100 nM. Moreover, the results for the inhibition in [4], in data set [5] and in [6] were 3.2%, 13% and 10%, respectively.

Regarding `CNC(=O)c1cc(Oc2ccc(NC(=O)Nc3ccc(Cl)c(C(F)(F)F)c3)cc2)ccn1` [SORAFENIB], in data set [12], the Activity stood at 44%.

Take `CCN(CC)CC#Cc1ccnc2ccc(-c3cnc(OC)c(NS(=O)(=O)c4ccc(F)cc4F)c3)cc12`: the IC50 with A549 was 2430 nM; in data set [1], 2270 nM; in the data set with MDA-MB-231, 2680 nM; in data set [2], 300 nM; in [3], 33 nM. The inhibition amounted to 1.2% in data set [4], 21% in data set [5] and 68% in data set [6].

As for `COc1ncc(-c2ccc3nccc(-c4ccnnc4)c3c2)cc1NS(=O)(=O)c1ccc(F)cc1F` [OMIPALISIB], the IC50 in the data set on A549 is 600 nM; in data set [1], 10 nM; in the data set on MDA-MB-231, 130 nM; in data set [2], 10 nM; in data set [11] it was 0.6 nM.

The values above are taken from ChEMBL document CHEMBL3763019, “Discovery of benzenesulfonamide derivatives as potent PI3K/mTOR dual inhibitors with in vivo efficacies against hepatocellular carcinoma” (Bioorg Med Chem, 2016).
